Data published in ChEMBL document CHEMBL3124880, “4-(3-Chloro-5-(trifluoromethyl)pyridin-2-yl)-N-(4-methoxypyridin-2-yl)piperazine-1-carbothioamide (ML267), a potent inhibitor of bacterial phosphopantetheinyl transferase that attenuates secondary metabolism and thwarts bacterial growth” (J Med Chem, 2014).
Values after ≈ are worked out from the molar mass of the structure shown. Active and inactive are the calls of the source.

Tests used:
[1] = test system: Bacillus subtilis; assay: Antibacterial activity against Bacillus subtilis HM489 assessed as growth inhibition at 1.7 ug/mL after 16 to 20 hrs by resazurin dye-based assay; format: functional, organism-based
Outline: (§1)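 Broth microdilution. Test article from 1 μL DMSO in 50 μL cation-adjusted Mueller Hinton II (bacteria) or RPMI 1640 (fungi), plus ~1×10^3 cfu inoculum in the same medium. Incubated 16–20 h at 30–37 °C (48 h for fungi). MIC scored visually as the first well without growth; resazurin added for imaging.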

[2] = Inhibition of Bacillus subtilis AcpS-PPTase using rhodamine-CoA/BHQ-2-YbbR as substrate preincubated for 15 mins followed by substrate addition by HTS assay
Outline: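 AcpS-PPTase at 100 nM final in 50 mM HEPES-Na pH 7.6, 10 mM MgCl2, 0.01% Nonidet P-40, 0.01% BSA; compound preincubated 15 min at room temperature, then rhodamine-CoA (5 μM final) and BHQ-2-YbbR (12.5 μM final) added. Fluorescence read (525 ex/598 em) at start and after 60 min; difference gives rate.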

[3] = test system: Bacillus subtilis; assay: Antibacterial activity against Bacillus subtilis HM489 assessed as cellular ATP content after 5 hrs by BacTiter-Glo assay; format: functional, organism-based; conditions: HM489, 5 h
[4] = Half life in CD-1 mouse at 30 mg/kg, ip; format: ADME, organism-based; design: dose 30 mg/kg, route intraperitoneal; conditions: in vivo
Outline: (§2)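 Male CD1 mice, 6–8 weeks old. Dosed iv at 3 mg/kg or ip at 30 mg/kg as a solution in 5% DMSO/10% Solutol in water. Plasma sampled in triplicate at eight time points over 24 h.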

[5] = test system: Bacillus subtilis; assay: Antibacterial activity against Bacillus subtilis OKB105 assessed as effect on cellular density at 0.53 to 1.1 ug/mL after 28 hrs; format: functional, organism-based
Outline: (§3)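 B. subtilis OKB105 cultured with compound at 0.53 or 1.1 µg/mL against a vehicle control. Culture density and surfactin titer sampled periodically over 28 h.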

[6] = Cmax in CD-1 mouse at 30 mg/kg, ip; format: ADME, organism-based; design: dose 30 mg/kg, route intraperitoneal; conditions: in vivo; outline: as §2
[7] = test system: Staphylococcus aureus; assay: Antibacterial activity against Staphylococcus aureus BK2395 assessed as growth inhibition in presence of calf serum; format: functional
[8] = Metabolic stability in mouse liver microsomes measured over 1 hr in absence of NADPH; format: ADME, Microsome
Outline: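 Mouse liver microsomes incubated with compound without NADPH over 1 h.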

[9] = test system: Escherichia coli; assay: Antibacterial activity against wild type Escherichia coli BW25113 assessed as growth inhibition at 1.8 to 250 ug/mL after 16 to 20 hrs by broth dilution method in presence of AcrAB-TolC inhibitor phenylarginine-beta-napthamide; format: functional
Outline: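 E. coli BW25113 (wild type) and JW0451 (ΔacrB) tested by broth dilution in cation-adjusted Mueller Hinton II, ~1×10^3 cfu, 16–20 h. Growth shown with resazurin. Checkerboard combination with the efflux inhibitor PAβN in the wild type.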

[10] = test system: Bacillus subtilis; assay: Antibacterial activity against Bacillus subtilis OKB105 assessed as inhibition of surfactin production at 0.53 ug/mL after 28 hrs by LC-MS analysis relative to vehicle-treated control; format: functional; conditions: OKB105, 28 h
Outline: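 B. subtilis OKB105 cultures grown with sublethal compound concentrations. Culture growth and surfactin titer measured periodically over 28 h; titer expressed relative to vehicle control.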

[11] = test system: Bacillus subtilis; assay: Antibacterial activity against Bacillus subtilis 168 assessed as disruption of cell membrane integrity at 10 times MIC after 15 mins by Syto9/propidium iodide staining-based BacLight LIVE/DEAD microscopic analysis; format: functional, organism-based; conditions: subsp. subtilis str. 168
[12] = Chemical stability of the compound in HEPES buffer at room temperature measured over 48 hrs by LC/MS analysis; format: physicochemical
Outline: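 Compound held in aqueous media over pH 2–9 and in PBS and HEPES buffers, then monitored for degradation.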

[13] = test system: Bacillus subtilis; assay: Antibacterial activity against Bacillus subtilis 168 assessed as growth inhibition after 16 to 20 hrs by resazurin dye-based assay; format: functional; conditions: subsp. subtilis str. 168; outline: as §1
[14] = test system: Bacillus subtilis; assay: Antibacterial activity against Bacillus subtilis OKB105 assessed as growth inhibition at 1.7 ug/mL after 16 to 20 hrs by resazurin dye-based assay; format: functional, organism-based
[15] = test system: Bacillus subtilis; assay: Antibacterial activity against Bacillus subtilis OKB105 assessed as effect on doubling time in log phase at 0.53 to 1.1 ug/mL after 28 hrs; format: functional, organism-based; outline: as §3
[16] = test system: Candida albicans; assay: Antifungal activity against fluconazole-resistant Candida albicans ATCC 96901 assessed as growth inhibition at 0.8 to 100 ug/mL after 48 hrs by resazurin dye-based assay; format: functional, organism-based
Outline: (§4)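 Broth microdilution. Inoculum from overnight liquid cultures or 2-day colonies, ~1 × 10^3 cfu per well. Compound in DMSO added to cation-adjusted Mueller Hinton II broth (bacteria) or RPMI 1640 (fungi). Incubated at 30–37 °C for 16–20 h, or 48 h for fungi.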

[17] = test system: Staphylococcus aureus; assay: Antibacterial activity against community-acquired methicillin-resistant Staphylococcus aureus USA500 assessed as growth inhibition at 0.8 to 100 ug/mL after 16 to 20 hrs by resazurin dye-based assay; format: functional, organism-based; outline: as §4
[18] = Volume of distribution in CD-1 mouse at 3 mg/kg, iv; format: ADME, organism-based; design: dose 3 mg/kg, route intravenous; conditions: in vivo
Outline: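 Male CD1 mice, 6–8 weeks old, given 3 mg/kg iv as a solution in 5% DMSO/10% Solutol in water. Plasma sampled at eight time points over 24 h, in triplicate; MRT defined as time to eliminate 63.2% of the iv dose.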

[19] = biological target: T1, L-aminoadipate-semialdehyde dehydrogenase-phosphopantetheinyl transferase (Homo sapiens) (UniProt Q9NRN7); assay: Inhibition of human PPTase up to 125 uM by gel-based fluorescence assay
T1 sequence (whole entry): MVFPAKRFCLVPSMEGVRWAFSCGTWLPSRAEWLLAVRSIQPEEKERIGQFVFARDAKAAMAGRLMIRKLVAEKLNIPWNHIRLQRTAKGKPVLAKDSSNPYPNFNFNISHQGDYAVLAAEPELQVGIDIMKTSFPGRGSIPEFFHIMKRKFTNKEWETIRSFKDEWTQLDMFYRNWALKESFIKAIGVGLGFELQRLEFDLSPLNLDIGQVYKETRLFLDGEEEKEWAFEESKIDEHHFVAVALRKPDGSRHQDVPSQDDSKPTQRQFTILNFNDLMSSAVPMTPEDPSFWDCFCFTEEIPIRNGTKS

[20] = Clearance in CD-1 mouse at 3 mg/kg, iv; format: ADME, organism-based; design: dose 3 mg/kg, route intravenous; conditions: in vivo; outline: as §2
[21] = test system: Pseudomonas aeruginosa; assay: Antibacterial activity against Pseudomonas aeruginosa ATCC 9028 assessed as growth inhibition at 0.8 to 100 ug/mL after 16 to 20 hrs by resazurin dye-based assay; format: functional, organism-based; outline: as §1

Q: For `COc1ccnc(NC(=S)N2CCN(c3ncc(C(F)(F)F)cc3Cl)CC2)c1`, which “growth inhibition (GI)” value [1] is on record?
A: The value was “Active”.

Q: And the IC50 [2]?
A: Its IC50 is 8.1 µM.

Q: And the IC50 [3]?
A: The IC50 was 9.3 µM.

Q: What about the half-life [4] of the same compound?
A: Its half-life is 2 h.

Q: What about the Activity [5] of the same compound?
A: Its Activity is “inactive”.

Q: What about the Cmax [6] of the same compound?
A: Its Cmax is 17600 ng/mL.

Q: What about the MIC [7] of the same compound?
A: The MIC was greater than 57 µM.

Q: And the Stability [8]?
A: Its Stability is “Stable”.

Q: What about the “growth inhibition (GI)” value [9] of the same compound?
A: The value was “Active”.

Q: And the inhibition at 0.53 µg/mL [10]?
A: Its inhibition at 0.53 µg/mL is 33%.

Q: And the Activity [11]?
A: Its Activity is “inactive”.

Q: What about the Stability [12] of the same compound?
A: The Stability was “Stable”.

Q: And the MIC [13]?
A: Its MIC is 2 µg/mL (≈ 4.63 µM).

Q: And the “growth inhibition (GI)” value [14]?
A: The value was “Active”.

Q: What about the Activity [15] of the same compound?
A: The Activity was “inactive”.

Q: And the “growth inhibition (GI)” value [16]?
A: Its value is “inactive”.

Q: What about the “growth inhibition (GI)” value [17] of the same compound?
A: The value was “Active”.

Q: And the Vd [18]?
A: The Vd was 1.5 L/kg.

Q: And the inhibition [19]?
A: The inhibition was “inactive”.

Q: And the clearance [20]?
A: Its clearance is 7.2 mL/min/kg.

Q: What about the “growth inhibition (GI)” value [21] of the same compound?
A: Its value is “inactive”.
